Experimental data from ChEMBL document CHEMBL1157387, “Antitussive stemoninine alkaloids from the roots of Stemona tuberosa” (2008).

Assays:
Format in all cases: functional
Cavia porcellus [1] = assay: Antitussive activity in guinea pig assessed as inhibition of citric acid-induced coughing at 0.25 umol, intracerebroventricularly administered as single dose after 3 mins relative to control
Method in brief: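 Unrestrained conscious Dunkin-Hartley guinea pigs with a 22-gauge guide cannula in the lateral ventricle, placed stereotaxically under anaesthesia, recovered 4 days. Single icv dose in 10 µL of Tween 80/saline (5:95). 3 min later, 8-min 0.5 M citric acid aerosol (0.5 mL/min) in an airtight chamber. Cough sounds recorded and episodes counted. % inhibition vs vehicle group; one-way ANOVA with Bonferroni tests.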

Cavia porcellus [2] = assay: Antitussive activity in guinea pig assessed as inhibition of citric acid-induced coughing at 0.26 mmol/kg, ip administered as single dose after 30 mins; details: 0.5 h
Method in brief: (§1)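 Unrestrained conscious Dunkin-Hartley guinea pigs, randomised, given a single ip dose in DMSO. 30 min later, 8-min 0.5 M citric acid aerosol (0.5 mL/min) in an airtight chamber. Cough sounds recorded and episodes counted. % inhibition vs vehicle group (n = 4-8); one-way ANOVA with Bonferroni tests.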

Cavia porcellus [3] = assay: Antitussive activity in guinea pig assessed as inhibition of citric acid-induced coughing at 0.26 mmol/kg, po administered as single dose after 30 mins; design: scale not given: the % may be the effect or the level left
Method in brief: (§2)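 Unrestrained conscious Dunkin-Hartley guinea pigs, randomised, given a single oral dose of 100 mg/kg in Tween 80/saline (5:95). 30 min later, 8-min 0.5 M citric acid aerosol (0.5 mL/min) in an airtight chamber. Cough episodes counted from recorded sounds. % inhibition vs vehicle group (n = 4-8); ANOVA with Bonferroni tests.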

Cavia porcellus [4] = assay: Antitussive activity in guinea pig assessed as inhibition of citric acid-induced coughing at 0.33 mmol/kg, ip administered as single dose after 30 mins; details: 0.5 h; method in brief: as §1
Cavia porcellus [5] = assay: Antitussive activity in guinea pig assessed as inhibition of citric acid-induced coughing at 0.33 mmol/kg, po administered as single dose after 30 mins; design: scale not given: the % may be the effect or the level left; method in brief: as §2

CC[C@H]1[C@H]2[C@@H](CCCN3C([C@@H]4C[C@H](C)C(=O)O4)=CC(=O)[C@@]23OC)O[C@]12C=C(C)C(=O)O2
inhibition (INH) (Cavia porcellus [1]): 10%

CC[C@H]1[C@H]2[C@@H](CCCN3C([C@@H]4C[C@H](C)C(=O)O4)=CC(=O)[C@@]23O)O[C@]12C=C(C)C(=O)O2 [STEMOENONINE]
inhibition (INH) (Cavia porcellus [1]): 10%

CC[C@H]1[C@H]2[C@@H](CCCN3[C@H]2CC[C@H]3[C@@H]2C[C@H](C)C(=O)O2)O[C@]12C=C(C)C(=O)O2 [STEMONININE]
inhibition in vivo at 260 µmol/kg (Cavia porcellus [2]): 90% | Activity (Cavia porcellus [3]): 70% | inhibition (INH) (Cavia porcellus [1]): 10%

CC[C@H]1[C@H]2[C@@H](CCCN3C(=O)CC[C@@H]23)O[C@]12C=C(C)C(=O)O2 [STEMONINOAMIDE]
inhibition in vivo at 330 µmol/kg (Cavia porcellus [4]): 90% | Activity (Cavia porcellus [5]): 70% | inhibition (INH) (Cavia porcellus [1]): 10%
